# Experimental data from ChEMBL document CHEMBL4428069, “Parallel inhibition of amino acid efflux and growth of erythrocytic Plasmodium falciparum by mefloquine and non-piperidine analogs: Implication for the mechanism of antimalarial action” (Bioorg Med Chem Lett, 2016).
# The source made the active and inactive calls. No cut-off for these calls is given here.
# What was measured:
# [1] = test system: Plasmodium falciparum; assay: Antimalarial activity against trophozoite stage of Plasmodium falciparum 3D7 infected-erythrocytes assessed as reduction in Leu efflux after 4 hrs by UPLC method; format: functional, organism-based; conditions: 3D7, 4 h
# How it was run: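 Trophozoite-stage 3D7-infected erythrocytes at 2% hematocrit and 10% parasitemia, cultured in medium lacking Leu and Val with D-norvaline as internal standard. Full concentration–response up to 1000 nM with a 4 h endpoint. Leu in the recovered conditioned medium quantified by UPLC (AccQ-Tag). Mean and standard deviation of three independent experiments.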
# [2] = test system: Plasmodium falciparum; assay: Antimalarial activity against chloroquine/mefloquine-sensitive Plasmodium falciparum 3D7 infected-erythrocytes assessed as parasite growth inhibition after 48 to 54 hrs by SYBR green 1-based replication method; format: functional, organism-based
# How it was run: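 Chloroquine- and mefloquine-sensitive 3D7 strain; growth inhibition measured with a SYBR Green I-based replication assay. IC50 reported as mean and standard deviation of three independent experiments.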
# [3] = test system: Plasmodium falciparum; assay: Antimalarial activity against chloroquine-resistant, mefloquine-sensitive Plasmodium falciparum W2 assessed as parasite growth inhibition by [3H]hypoxanthine incorporation assay
# [4] = test system: Plasmodium falciparum; assay: Antimalarial activity against trophozoite stage of Plasmodium falciparum 3D7 infected-erythrocytes assessed as reduction in Leu efflux at 160 nM after 120 mins by UPLC method; format: functional, organism-based
# How it was run: (§1)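 Time course on 3D7-infected erythrocytes in medium lacking Leu and Val, with D-norvaline as internal standard. Exposure to 160 nM or DMSO, with conditioned medium sampled from 0 to 240 min. Leu in the medium measured by UPLC (AccQ-Tag), with a hyperbolic fit of the treated data. Points are the average of two technical replicates.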
# [5] = test system: Plasmodium falciparum; assay: Antimalarial activity against mefloquine-sensitive Plasmodium falciparum 3D7 infected-erythrocytes assessed as parasite growth inhibition after 48 hrs by sandwich ELISA; format: functional; conditions: 3D7, 48 h
# [6] = test system: Plasmodium falciparum; assay: Antimalarial activity against trophozoite stage of Plasmodium falciparum 3D7 infected-erythrocytes assessed as inhibition of Leu efflux at 160 nM after 60 mins by UPLC method; format: functional; conditions: 3D7, 4 h, in the assay text read “after 4 hrs” for “after 60 mins”; how it was run: as §1
Compound,IC50 [1] [µM],IC50 [2] [µM],IC90 [3] [µM],Activity [4],IC90 [5] [µM],inhibition at 0.16 µM [6] [%]
O=C1C(O)=C([C@H]2CC[C@H](c3ccc(Cl)cc3)CC2)C(=O)c2ccccc21 [ATOVAQUONE],> 1,0.0006,–,–,–,–
CCOCC(O)c1cc(C(F)(F)F)nc2c(C(F)(F)F)cccc12 (stereo not given),22,22,–,–,–,–
CC(C)N(CC(O)c1cc(C(F)(F)F)nc2c(C(F)(F)F)cccc12)C(C)C (stereo not given),0.59,0.35,0.012,–,–,–
CCCN(CCC)CC(O)c1cc(C(F)(F)F)nc2c(C(F)(F)F)cccc12 (stereo not given),0.0093,0.0047,–,–,–,–
OC(CNC1CCCCC1)c1cc(C(F)(F)F)nc2c(C(F)(F)F)cccc12 (stereo not given),0.0097,0.0038,0.006,–,–,–
OC(CNCCC1CCCC1)c1cc(C(F)(F)F)nc2c(C(F)(F)F)cccc12 (stereo not given),0.21,0.12,–,–,–,–
CCCNCC(O)c1cc(C(F)(F)F)nc2c(C(F)(F)F)cccc12 (stereo not given),0.01,0.0042,0.001,–,–,–
CCCCNCC(O)c1cc(C(F)(F)F)nc2c(C(F)(F)F)cccc12 (stereo not given),0.009,0.0049,0.005,–,–,–
OC(CNCCc1ccccc1)c1cc(C(F)(F)F)nc2c(C(F)(F)F)cccc12 (stereo not given),0.013,0.0085,0.011,–,–,–

# The next lines start with results.
IC50 [1] [µM],Compound,IC50 [2] [µM],IC90 [3] [µM],Activity [4],IC90 [5] [µM],inhibition at 0.16 µM [6] [%]
> 1,CC1(C)N=C(N)N=C(N)N1OCCCOc1cc(Cl)c(Cl)cc1Cl,–,–,–,–,–
2.6,OC(CNc1ccccc1)c1cc(C(F)(F)F)nc2c(C(F)(F)F)cccc12 (stereo not given),2,1.2,–,–,–
0.5,OCCNCC(O)c1cc(C(F)(F)F)nc2c(C(F)(F)F)cccc12 (stereo not given),0.34,0.71,–,–,–
0.051,C#CCCNCC(O)c1cc(C(F)(F)F)nc2c(C(F)(F)F)cccc12 (stereo not given),0.034,–,–,–,–
0.022,"O[C@@H](c1cc(C(F)(F)F)nc2c(C(F)(F)F)cccc12)[C@H]1CCCCN1 [(S,R)-MEFLOQUINE]",0.0091,0.016,Active,0.146,70
0.14,C#CCNCC(O)c1cc(C(F)(F)F)nc2c(C(F)(F)F)cccc12 (stereo not given),0.11,1.4,–,–,–
0.015,OC(CNC12CC3CC(CC(C3)C1)C2)c1cc(C(F)(F)F)nc2c(C(F)(F)F)cccc12 (stereo not given),0.0059,–,–,–,–
5,NCCCNCC(O)c1cc(C(F)(F)F)nc2c(C(F)(F)F)cccc12 (stereo not given),1.6,–,–,–,–
0.32,CN(C)CCNCC(O)c1cc(C(F)(F)F)nc2c(C(F)(F)F)cccc12 (stereo not given),0.24,1.3,–,–,–
0.18,CCCCN(CCCN)CC(O)c1cc(C(F)(F)F)nc2c(C(F)(F)F)cccc12 (stereo not given),0.049,–,–,–,–
0.36,C#CCCN(CCCN)CC(O)c1cc(C(F)(F)F)nc2c(C(F)(F)F)cccc12 (stereo not given),0.14,–,–,–,–
0.014,CC(C)NCC(O)c1cc(C(F)(F)F)nc2c(C(F)(F)F)cccc12 (stereo not given),0.0074,0.013,–,–,–
